Screening data (PubChem BioAssay)
MrgX1 antag: human MrgX1 receptor antagonism, primary screen. Q96LB2. MRGX1-HEK293 calcium flux, Fluo-4, BAM8-22 antagonism; stronger effect = lower value. B-score at 10 µM. 310,000 tested, 1.3% active. AID 588676;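 active = calcium-response B-score plate-corrected more than 3 library SD below zero, starting fluorescence within 5 deviations, no agonist response on first addition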;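 note: peak minus trough fluorescence over baseline after final BAM8-22 challenge near maximal dose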
Target sequence (Q96LB2 whole entry, looked up): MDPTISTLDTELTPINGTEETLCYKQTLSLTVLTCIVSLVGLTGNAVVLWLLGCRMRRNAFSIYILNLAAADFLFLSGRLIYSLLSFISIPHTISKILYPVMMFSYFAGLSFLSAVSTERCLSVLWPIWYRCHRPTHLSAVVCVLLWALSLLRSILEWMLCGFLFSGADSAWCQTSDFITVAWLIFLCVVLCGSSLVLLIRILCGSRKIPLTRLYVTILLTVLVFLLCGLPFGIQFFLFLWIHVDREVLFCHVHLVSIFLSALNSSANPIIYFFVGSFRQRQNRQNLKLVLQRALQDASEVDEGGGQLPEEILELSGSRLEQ
MrgX1 allo act: human MrgX1 positive allosteric modulation, primary screen | Q96LB2 | MrgX1-HEK293, Fluo-4 calcium flux, FDSS; stronger effect = higher value | B-score at 10 µM | 310,000 tested, 0.63% active;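 active = plate-corrected calcium response at least 3 library SD above typical, normal starting fluorescence, not activating the receptor alone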;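 note: compound read alongside a low EC10 to EC30 dose of BAM8-22 agonist; peak minus trough fluorescence over baseline measured at the second addition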
MrgX1 agonist: human MrgX1 receptor agonism, primary screen. MrgX1-HEK293 cells, Fluo-4 calcium fluorescence, agonist mode; stronger effect = higher value. AID 588627. B-score at 10 µM. 310,000 tested, 0.44% active;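 active = calcium response B-score plate-corrected fluorescence ratio at least 3 library SD, with starting fluorescence B-score inside 5 SD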
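Material: MrgX1-expressing HEK293 cells; input: 15,000 cells per well; doses: test compound given as first of three sequential additions; schedule: overnight plating before 1 h dye loading; technique: Fluo-4 NW calcium-flux fluorescence, kinetic read; evaluation: baseline-normalised fluorescence change ratio, B-scored; control set: plate-wise positive and negative controls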
RGS4 pot: potentiators or activators of RGS4; HEK293 M3R/inducible RGS4, carbachol calcium flux Fluo4; stronger effect = lower value; B-score at 10 µM; 310,000 tested, 0.92% active;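 active = B-score of the integrated calcium signal more than 4 SD below the library mean, with starting fluorescence not abnormally high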;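 note: negative B-score means reduced calcium response which marks RGS4 activation or potentiation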
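Material: Inducible-RGS4 HEK293 cells carrying M3 receptor; also added: carbachol at ECmax as muscarinic agonist stimulus; incubation: compound preincubation 20 min at room temperature before agonist; signal: Fluo4-AM (2 µM) calcium-flux fluorescence, kinetic read; measure: integrated calcium ratio converted to B score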
RGS4 block: human RGS4 inhibition. P49798. HEK293 M3R/RGS4 inducible, Fluo-4 calcium flux; stronger effect = higher value; triggered by carbachol at its EC20. B-score at 10 µM. 310,000 tested, 0.45% active;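 active = B-score, a plate-corrected calcium signal, over three deviations above library mean, with baseline fluorescence within five deviations of library mean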;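 note: RGS4 expression induced by doxycycline in cells with stable M3 receptor; B-score is computed from the integrated fluorescence ratio over baseline after carbachol; higher B-score means a larger calcium signal and so more RGS4 inhibition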
Target sequence (P49798 whole entry, looked up): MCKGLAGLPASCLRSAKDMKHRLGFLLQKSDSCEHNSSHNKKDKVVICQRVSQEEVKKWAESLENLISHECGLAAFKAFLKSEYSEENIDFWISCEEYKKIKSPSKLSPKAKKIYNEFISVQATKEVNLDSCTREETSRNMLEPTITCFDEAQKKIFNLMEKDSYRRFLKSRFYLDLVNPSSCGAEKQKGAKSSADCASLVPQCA
MrgX1 antag conf: reconfirmed antagonist of human MrgX1 receptor signaling; shares compounds with MrgX1 antag; MrgX1-HEK293, BAM8-22 calcium flux, Fluo-4; stronger effect = lower value; remaining BAM8-22 calcium response % of control (stronger effect = lower value), % at 10 µM; 2,300 tested, 19% active;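 active = remaining agonist calcium response no higher than 100% minus 3 SD of agonist-only control wells, with starting fluorescence near control levels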;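 note: agonist BAM8-22 given at a near maximal EC90 to ECmax level; peak minus minimum fluorescence divided by baseline after agonist addition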
HEK293 Ca flux: counter-screen for MrgX1 antagonists: effect in parental HEK293 cells; shares compounds with MrgX1 antag; Fluo-4 calcium fluorescence, FDSS; fluorescence ratio F(max-min)/F0 at 10 µM; 4,000 tested, 2% active;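 active = duplicate-averaged calcium fluorescence ratio at least three times the standard deviation of buffer wells, a nonspecific response in parental cells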
HEK293 Ca counter: MrgX1 allosteric activator counter-screen hit in parental HEK293 cells. shares compounds with MrgX1 antag. parental HEK293 calcium flux, Fluo-4 fluorescence ratio; stronger effect = higher value. fluorescence ratio F(max-min)/F0 at 10 µM. 4,000 tested, 0.4% active. AID 624114;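 active = calcium fluorescence ratio, averaged over duplicates, at least 3 SD of the buffer-well ratio, meaning a nonspecific response in receptor-free cells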;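 note: untransfected parental HEK293 lacking MrgX1 used as counterscreen for MrgX1 allosteric activators; fluorescence change taken during the second addition on a kinetic imager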
HEK293 Ca cntr2: counter-screen for MrgX1 activators: effect in parental HEK293 cells; Fluo-4 calcium fluorescence (FDSS); stronger effect = higher value; shares compounds with MrgX1 antag; 4,000 tested, 8.7% active; AID 624115; fluorescence ratio F(max-min)/F0 at 10 µM;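 active = calcium fluorescence ratio at least three times the spread of buffer wells, meaning a non-specific response in parental cells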
* hit, by the source's call; i = inactive; / = not tested or not shown. Hits are enriched below; roughly 3.5% of the tested compounds scored in any of these assays.

SMILES	MrgX1 antag	MrgX1 allo act	MrgX1 agonist	RGS4 pot	RGS4 block	MrgX1 antag conf	HEK293 Ca flux	HEK293 Ca counter	HEK293 Ca cntr2
COc1ccc(-c2cn3c(C)c(C(=O)Nc4cccc(C)n4)sc3n2)cc1	-5.3*	i	i	i	i	82%*	i	i	i
CC(OC(=O)c1cc(Br)ccc1O)C(=O)Nc1ccc(S(=O)(=O)N2CCCC2)cc1 (stereo unspecified)	i	i	i	i	i	/	/	/	/
O=C(O)c1ccc2ncsc2c1	-5.6*	i	i	i	i	68%*	i	i	i
Cc1cccc(CNC(=O)Cn2ccc3cc(S(=O)(=O)N4CCCC4)ccc32)c1	-6.8*	i	i	i	i	i	i	i	i
CCC(C(=O)NC1CCCC1)n1nc(C)n2c(cc3occc32)c1=O (stereo unspecified)	i	i	i	i	i	/	/	/	/
CCOC(=O)C[C@H]1c2cc(F)ccc2S(=O)(=O)N1C1CCCCC1	-6.4*	i	i	i	i	i	i	i	i
Cc1coc2cc3oc(=O)c(Cc4ccccc4)c(C)c3cc12	i	i	i	i	i	/	/	/	/
C=C1C(=O)O[C@H]2C[C@]3(C)C([C@@H](OC(=O)/C(C)=C/C)[C@H]12)[C@](C)(O)CC[C@H]3O (stereo partly specified)	i	i	i	i	i	/	/	/	/
COCC(=O)Nc1nnc(COc2ccc(Cl)cc2)s1	-7.1*	i	i	i	i	i	i	i	i
COc1ccccc1C(=O)N1C(CC(=O)Nc2cc(Cl)ccc2C)C(=O)NC2CCCCC21 (stereo unspecified)	-4.7*	i	i	i	i	i	i	i	i
CCCN(CC(=O)Nc1ccccc1C)C(=O)COc1c(Cl)cccc1Cl	i	i	i	i	i	/	/	/	/
Cc1ccc(Cl)cc1NC(=O)CC1NCCNC1=O (stereo unspecified)	i	i	i	i	i	/	/	/	/
Cc1c(C(=O)c2cccc(F)c2)c2ccccn2c1CCC#N	-10*	i	i	i	i	84%*	i	i	i
Brc1ccc2nc(-c3c[nH]c4ccccc34)cn2c1	-5.4*	i	i	i	i	i	i	i	i
CC(C)(C)N(Cc1ccccc1)C(=O)COC(=O)CSc1ccc([N+](=O)[O-])cc1	-9.9*	i	i	i	i	i	i	i	i
Cc1ccc(Cn2nnc(C(=O)Nc3cc(C)ccc3C)c2N)cc1	-4.6*	i	i	i	i	i	i	i	i
O=c1cc2[nH]c3ccccc3c(=O)n2nc1-c1ccccc1	i	i	i	i	i	/	/	/	/
O=C1CCSc2ccc(Cl)cc2N1Cc1ccccc1	-4.6*	i	i	i	i	75%*	i	i	i
COc1ccc(N(C(=O)c2ccco2)C(C(=O)NC2CCCC2)c2ccc(N3CCOCC3)cc2)c(OC)c1 (stereo unspecified)	i	i	i	i	i	/	/	/	/
O=C(Nc1nnc(-c2ccc(F)cc2)o1)C1CCCN1S(=O)(=O)c1cccs1 (stereo unspecified)	i	i	i	i	i	/	/	/	/
Cc1[nH]c2ccccc2c1SCc1n[nH]c(=S)n1C	i	i	i	i	i	/	/	/	/
Cc1ccc(CN2CCN(C(=O)c3ccncc3)CC2)cc1	-4.7*	i	i	i	i	i	i	i	i
COC(=O)Cc1cc(=O)[nH]c(/N=C(\N)Nc2ccc(C(C)C)cc2)n1	i	i	i	i	i	/	/	/	/
C/C(=N\Nc1ccc(S(N)(=O)=O)cc1[N+](=O)[O-])c1cccnc1	i	i	i	i	i	/	/	/	/
C(=N\n1cnnc1)/c1ccc2ncccc2c1	-4.7*	i	i	i	i	i	i	i	i
SMILES	MrgX1 antag	MrgX1 allo act	MrgX1 agonist	RGS4 pot	RGS4 block	MrgX1 antag conf	HEK293 Ca flux	HEK293 Ca counter	HEK293 Ca cntr2
CSc1n[nH]c2nc3c(c(=O)n12)C1(CCCC1)Cc1ccccc1-3	-5.4*	i	i	i	i	i	i	i	i
CCCn1c(SCc2ccccn2)nc2c1c(=O)n(C)c(=O)n2C	-7.8*	i	i	i	i	i	i	i	i
O=S(=O)(c1ccccc1)N1CCN(c2ncnc3scc(-c4ccccc4)c23)CC1	i	i	i	i	i	/	/	/	/
COc1ccc(CNC(=O)COc2cc3c(c4oc(=O)cc(C)c24)CCC(C)(C)O3)cc1OC	-4.7*	i	i	i	i	i	i	i	i
CSCc1ccc(C(=O)NCc2ccccc2)cc1	i	i	i	i	i	/	/	/	/
Cc1cccc(NC(=O)CNC(=O)c2ccc3c(c2)OCO3)n1	-9.4*	i	i	i	i	i	i	i	i
COc1ccc(C(=O)NC(C)CCc2ccccc2)c(O)c1 (stereo unspecified)	i	i	i	i	i	/	/	/	/
COc1ccc(CN2[C@@H](CC(C)=O)c3ccc(/C=C/C(C)=O)cc3S2(=O)=O)cc1	i	i	i	i	i	/	/	/	/
COc1ccc(NC(=O)CN2C(=O)COc3ccccc32)cc1OC	i	i	i	i	i	/	/	/	/
CC(C)Cc1ccc(C(C)C(=O)Nc2nccs2)cc1 (stereo unspecified)	-4.7*	i	i	i	i	72%*	i	i	i
COc1ccc(S(=O)(=O)n2nc(-c3cc(OC)c(OC)c(OC)c3)cc2N)cc1OC	i	i	i	/	/	/	/	/	/
CCn1cc(C(=O)NCc2ccc(C)cc2)c(=O)c2cc(S(=O)(=O)N(C)C)ccc21	i	i	i	i	i	/	/	/	/
Cc1nc2ccccc2n1CCOc1ccccc1	i	i	i	i	i	/	/	/	/
Cc1cccc(-c2nc(CSc3nc4c(c(=O)[nH]3)CCC4)c(C)o2)c1	-8.4*	i	i	i	i	82%*	i	i	i
Cc1cccc(NC(=O)c2cc(NC(=O)c3ccco3)ccc2Cl)n1	-4.7*	i	i	/	/	85%*	i	i	i
O=[N+]([O-])c1c(Nc2ccc(O)cc2)cc(Cl)c2nonc12	-15*	i	i	i	i	16%*	i	i	i
CCN1CCN(CC#CCOc2ccccc2OC)CC1	i	i	i	i	i	/	/	/	/
